Screening results: PubChem, several laboratories
Rows were chosen to be rich in hits. Some 1.3% of all compounds tested hit in one or more screens of this group.
Tb hexokinase – blocks Trypanosoma brucei hexokinase 1 activity; recombinant TbHK1, G6PDH-coupled NADH A340; inhibition, % at 10 µM; hit rate 0.11% among 220,000; AID 1430;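 active = inhibition of 50% or more in the single-dose primary screen; inactive = inhibition below 50%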
PfG6PD inh – PfG6PD (Plasmodium falciparum) enzyme inhibition; PfGluPho enzyme, NADPH resazurin-diaphorase fluorescence; inhibition, % at 20 µM; hit rate 0.78% among 350,000; AID 504690;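 active = inhibition reaching at least a set limit at 20 µM in the primary screen, cut at about 59% in these data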;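 also: 0% = DMSO wells with substrate and 100% = DMSO wells lacking glucose-6-phosphate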
G6PDH counter – counter-screen for G6PDH assay hits: L. mesenteroides G6PDH inhibition; hit rate 0.12% among 200,000; inhibition, % at 5 µM; Purified L. mesenteroides G6PDH, diaphorase/resazurin coupled fluorescence, 45 min; in the data active = inhibition above about 50%
Diaph inh CS – inhibits diaphorase or chemically oxidizes, flagging diaphorase assay artifacts | diaphorase resazurin-to-resorufin fluorescence, NADH, 16 min; bacterial (C. kluyveri) enzyme, not human | inhibition, % at 20 µM | hit rate 0.69% among 190,000;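 active = primary screen inhibition at 20 µM above a set limit, cut at about 50% in these data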;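 also: plate controls were DMSO with full reaction for no effect and wells lacking NADH for full effect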
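System: Bacterial diaphorase enzyme (C. kluyveri) | Incubation: 16-min room-temperature incubation before reading | Benchmarks: No-NADH positive control and DMSO neutral control | Measured by: Resorufin fluorescence 544/590 nm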
HKDC1 inh – blocks human hexokinase HKDC1 activity | Q2TB90 | recombinant HKDC1, G6PDH/diaphorase resazurin coupled fluorescence | inhibition, % at 20 µM | hit rate 0.16% among 340,000 | AID 493160;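 active = inhibition above about 35% when tested at 20 µM, limit read from the data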;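 also: plate controls were DMSO wells with enzyme for no effect and DMSO wells lacking enzyme for full effect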
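Incubation: 90 min at room temperature in dark / Material: recombinant HKDC1 (HK5) hexokinase enzyme, produced in-house / Quantity: enzyme 5 µg/mL final / Compound: one dose of 20 µM, 1% DMSO / Reagent: glucose and ATP substrates / Buffer or medium: Tris pH 8.0 buffer with MgCl2, Tween-20, BSA, BME / Technique: resorufin fluorescence at 613 nm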
HKDC1 act conf – confirmation of human HKDC1 activators. shares compounds with HKDC1 inh. recombinant HKDC1, G6PDH/diaphorase resazurin fluorescence; stronger effect = lower value. inhibition, % at 20 µM. hit rate 14% among 740;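 active = inhibition at or below a set negative limit, negative inhibition meaning the enzyme was activated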
The depositor's hits bear a star; / = not tested or not shown.

SMILES | Tb hexokinase | PfG6PD inh | G6PDH counter | Diaph inh CS | HKDC1 inh | HKDC1 act conf
CNc1sc(C(=O)c2ccccc2F)c(N)c1-c1nc2ccccc2s1 | -16 | 0 | -1 | 22 | -20 | /
COc1cc(OC)c(NS(=O)(=O)c2ccc(Cl)c(C(=O)OC(C)C(=O)N3CCCC3)c2)cc1Cl (centres undefined) | -10 | -36 | 4 | 20 | -3 | /
COC(=O)c1ccc2c(c1)C(C)(C)C(/C=C/c1ccccc1O)=[N+]2C | -5 | 14 | 3 | 10 | 38* | 7
COc1ccc2c(c1)CCc1c(C(=O)N3CCCc4ccccc43)noc1-2 | 5 | -13 | -26 | 37 | 38* | -26
CC(=O)n1cc(N(C(=O)CCl)c2ccc(C)cc2)c2ccccc21 | -4 | 1 | / | / | 41* | 15
Cn1c(SSc2ccc(-c3cccnc3)n2C)ccc1-c1cccnc1 | / | 32 | / | / | -341 | -248*
Cn1c2ccccc2c(=O)c2c(=O)n(-c3ccc(F)cc3)c(-c3cccs3)nc21 | -17 | 7 | / | / | 68* | 66
OCC1OC(n2cnc3c(N4CCCCC4)ncnc32)C(O)C1O (centres undefined) | / | 3 | / | / | -2 | /
CC[n+]1ccc(/C=C2\Sc3ccccc3N2CCCS(=O)(=O)[O-])c2ccccc21 | 7 | -2 | 15 | 7 | -3 | /
CC(=NNC(=S)N1CCCCC1)c1ccccn1 | / | 51 | / | / | / | /
O=C(CN(Cc1ccccc1)C(=O)CCC(=O)Nc1nccs1)NCC1CCCO1 (centres undefined) | / | 4 | / | / | -4 | /
CC(C)(C)N=Cc1c(O)ccc2oc3c(c12)CCCC3 | / | 4 | / | / | 13 | /
COc1ccc(/C=N/NC(=O)C(=O)/C=C2\NC3(CCCC3)Cc3ccccc32)cc1 | -7 | 10 | -29 | 36 | -3 | /
CN(Cc1nc(C(c2ccccc2)c2ccccc2)no1)CC1COCCO1 (centres undefined) | 8 | -1 | 6 | / | 19 | /
CC(C)c1ccc(S(=O)(=O)/N=C2/C=C(Sc3ncn[nH]3)C(=O)c3ccccc32)cc1 | 4 | 104* | 22 | 24 | 64* | 61
CCc1nc2c(c(=O)c3ccccc3n2C)c(=O)n1-c1ccc(F)cc1 | -14 | 53 | -1 | 74* | 48* | 73
O=C(NCCc1ccccc1)c1cnn2c(C(F)F)cc(C3CC3)nc12 | 1 | 49 | 4 | 64* | 47* | 60
O=C(CSc1nnc(CCCN2C(=O)c3cccc4cccc(c34)C2=O)n1-c1ccccc1)N1CCCCC1 | -10 | 6 | -27 | 72* | 37* | 48
O=C(OCc1cccc(C(F)(F)F)c1)c1cc(S(=O)(=O)N2CCOCC2)ccc1F | / | 13 | / | / | -4 | /
Nc1nc2c(ncn2COC(CO)CO)c(=O)[nH]1 | -3 | -12 | 13 | 2 | -2 | /
Oc1cc(-c2ccccc2)c2ccccc2c1 | 25 | 101* | 39 | 84* | 27 | -6
Cc1cc(C)nc(NC(N)=NCCc2c[nH]c3ccccc23)n1 | -7 | 21 | 11 | 2 | 8 | /
CCc1ccc(S(=O)(=O)Nc2ccc(O)c3ccccc23)cc1 | / | 10 | / | / | 44* | 20
O=C(CSc1cn[nH]n1)Nc1ccc(O)c(C(=O)O)c1 | / | 15 | / | / | -3 | /
COC(=O)CCC(=O)OC1(C)C(=O)C2=CN(Cc3ccc(OC)cc3)C(c3ccc(OC)cc3)=CC2=C(Br)C1=O (centres undefined) | / | 54 | / | / | 32 | /
SMILES | Tb hexokinase | PfG6PD inh | G6PDH counter | Diaph inh CS | HKDC1 inh | HKDC1 act conf
COc1cc(/C=C2\SC(=S)N(c3cccnc3)C2=O)ccc1O | -24 | -9 | / | / | 38* | 1
CCOc1cc(C(=O)Nc2ccc(C)cc2C)ccc1OCC(=O)N1CCCCC1 | 0 | 5 | -16 | 13 | -11 | /
O=S(=O)(Nc1ccc(O)c2ccccc12)c1ccc(F)cc1 | / | 33 | / | / | 43* | 6
O=C(Cc1ccccc1)NCC(=O)OCC(=O)c1cccc([N+](=O)[O-])c1 | -4 | -16 | -2 | 4 | -3 | /
CCn1c(C)nc2cc(C(=O)N/N=C/c3cccc(OC)c3O)ccc21 | -14 | -22 | -8 | 28 | -12 | /
Cc1nonc1C(=O)N/N=C/c1ccc(O)cc1O | -17 | -29 | -8 | / | -36 | -34*
Cc1cc(C)n2nc(SCc3ccc(C#N)cc3)nc2n1 | / | 3 | / | / | -1 | /
CC(=O)Nc1ccc(C2=NNC(=Nc3ccc(S(=O)(=O)N4CCOCC4)cc3)SC2)cc1 | -31 | 54 | / | / | -339 | -234*
CC(O)Cn1ccccc1=N (centres undefined) | -1 | -4 | 5 | 11 | -1 | /
CCc1nc2sc3c(=O)[nH]cnc3c2c2c1CSC(C)(C)C2 | -10 | 29 | / | / | 37* | 31
COCCCNC(=S)N(CCO)Cc1cc2cc3c(cc2[nH]c1=O)OCO3 | / | 8 | / | / | 5 | /
COC(=O)c1c(-c2ccc(SC)cc2)sc2ccccc12 | / | 18 | / | / | 8 | /
CCN1CCN(C(=S)Nc2ccc(Cl)c(Cl)c2)CC1 | 6 | 6 | 12 | 11 | -2 | /
C=CCOc1ccc2c3c(c(=O)oc2c1)CCCC3 | / | 15 | / | / | 5 | /
CCCC(=O)Nc1ccc(NCc2ccc(C)s2)cc1 | / | -7 | / | / | 0 | /
CCOC(=O)c1cc2c(=O)n3ccccc3nc2n(Cc2ccco2)c1=NC(=O)c1ccc(OC)cc1 | -8 | 8 | 8 | 35 | -4 | /
O=C(CN(C(=O)CCC(=O)Nc1ccccn1)c1ccc2c(c1)OCO2)NCc1ccc(F)cc1 | / | 21 | / | / | -46 | 31
Cn1c(SCC(=O)Nc2ccc3nc(SCC(=O)N4CCCC4)sc3c2)nnc1-c1ccc(N)cc1 | -19 | 27 | 7 | 27 | 33 | -29
COC(=O)c1ccccc1NC(=O)c1cnn2c(C(F)F)cc(C3CC3)nc12 | -5 | -29 | -34 | -3 | -4 | /
COC(=O)c1nn(-c2cccc(C(F)(F)F)c2)ccc1=O | / | 7 | / | / | -5 | /
CCOC(=O)c1c(-c2ccc(C)o2)csc1NC(=O)CN1CCOCC1 | -10 | 1 | 3 | 7 | -1 | /
CCOC(=O)c1c(NC(=O)CSc2ncccn2)sc(C(=O)NC)c1C | / | -1 | / | / | -1 | /
CC1CN(C(=O)c2cc3cc(Br)ccc3[nH]2)CC(C)O1 (centres undefined) | / | 23 | / | / | -2 | /
CCOC(=O)c1sc2ncnc(N3CCN(c4ccc(OC)cc4)CC3)c2c1C | 5 | 2 | 2 | 17 | 6 | /
Cc1ccc(-c2nnc3n2N=C(c2ccccc2)CS3)cc1 | 2 | 13 | -36 | 22 | -6 | /
